PfM18AAP inh: blocks P. falciparum M18 aspartyl aminopeptidase; recombinant PfM18AAP, H-Glu-NHMec fluorogenic cleavage; inhibition, % at 7.35 µM; 290,000 compounds, 1.2% hits;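 active means inhibition above the campaign mean inhibition over all tested compounds plus 3 SD, cut at about 28% in these data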
CendR NRP1 mod: alters CendR peptide binding to human NRP-1 | inhibition, % at 25 µM | O14786 | FAM-RPARPAR peptide binding to NRP-1, fluorescence polarization | 360,000 compounds, 0.85% hits;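 active means inhibition or corrected inhibition above about 18%, plus a signal ratio from 0.5 to 1.5, limit read from the data, passing the limit was not always enough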
HGIII-sPLA2 inh: Blocks human group III sPLA2 activity. Q9NZ20. QFRET BODIPY PC-A2 liposome hydrolysis, fluorescence. inhibition, % at 12.2 µM. 370,000 compounds, 0.56% hits. AID 743126;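 active means inhibition above mean plus 3 SD of compounds lying within the high and low control bounds, cut at about 19% in these data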
HTR2A ag: mouse HTR2A agonism via beta-arrestin recruitment; 360,000 compounds, 0.66% hits; activation, % at 7.6 µM; CHO-K1 mHTR2A beta-arrestin complementation, luminescence; percent of 30 µM serotonin response; AID 624169;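 active means activation above a run cutoff, the mean activation of all tested compounds plus 3 SD, cut at about 14% in these data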
Target sequence (P35363 whole entry, looked up): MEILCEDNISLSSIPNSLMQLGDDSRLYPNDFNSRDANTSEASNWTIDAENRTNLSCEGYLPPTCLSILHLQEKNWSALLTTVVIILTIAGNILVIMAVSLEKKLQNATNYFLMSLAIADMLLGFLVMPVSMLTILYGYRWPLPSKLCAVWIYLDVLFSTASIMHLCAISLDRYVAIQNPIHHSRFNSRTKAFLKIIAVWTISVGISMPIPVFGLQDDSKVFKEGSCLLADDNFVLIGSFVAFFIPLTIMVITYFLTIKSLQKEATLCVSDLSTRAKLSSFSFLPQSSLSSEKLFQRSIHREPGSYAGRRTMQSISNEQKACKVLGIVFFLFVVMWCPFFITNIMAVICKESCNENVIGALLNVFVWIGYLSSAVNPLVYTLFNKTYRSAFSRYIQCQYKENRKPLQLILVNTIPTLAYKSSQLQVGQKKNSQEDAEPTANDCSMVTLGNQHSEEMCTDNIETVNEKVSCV
Lipid droplet: modulators of hepatic lipid droplet formation | inhibition, % at 6.5 µM | AID 1656 | 240,000 compounds, 0.4% hits | AML12 mouse hepatocytes, oleate lipid droplets, BODIPY imaging;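 active means lipid droplet intensity inhibited by at least 50%, with more than 500 cells counted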
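Material – mouse AML12 hepatocyte cell line, fixed after treatment · Compound dosing – one dose, 6.5 µM compound · Times – compound with oleate, overnight · Measured by – Image-based BODIPY and DAPI two-channel analysis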
Arrestin-AP2 inh: blocks beta-arrestin peptide binding to AP2 adaptin; FITC-arrestin peptide / GST-AP2 beads, flow cytometry; AP2 beta2 appendage carries R879A mutation; inhibition, % at 10 µM; 340,000 compounds, 0.31% hits;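 active means inhibition above a set limit, near 3 SD of compounds lacking own fluorescence, cut at about 54% in these data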
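System: GST-AP2 R879A bound to glutathione beads, E. coli-expressed. Also added: 50 nM FITC-arrestin peptide. Schedule: compound with beads 12 min RT, then probe 1 h RT. Signal: bead flow cytometry, FITC channel. Read-out basis: percent response.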
OPRM1 ag: OPRM1 agonism in mouse HTR2A counterscreen; shares compounds with HTR2A ag; U2OS OPRM1 beta-arrestin PathHunter, luminescence; DMSO 0%, DAMGO 9.3 µM 100%; activation, % at 9.3 µM; 2,300 compounds, 5.3% hits;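 active means mean activation above the mean of DMSO-only wells plus 3 SD, cut at about 0.5% in these data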
HTR2A ag conf: confirmation of mouse HTR2A serotonin receptor agonists; shares compounds with HTR2A ag; CHO-K1 PathHunter beta-arrestin recruitment, luminescence; DMSO 0%, 30 µM serotonin 100%; activation, % at 7.6 µM; 2,300 compounds, 19% hits;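 active means mean activation across triplicates above the hit threshold derived in the original primary screen, cut at about 15% in these data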
Of the large screens only hits and unclear results are named; the others gave an inactive call (follow-up assays come after a bar, where shown). In the library only some 3.3% were active in any assay of this set; here they are far more common.

Cc1[nH]c(=O)[nH]c(=O)c1S(=O)(=O)N1CCCC(C(=O)N2CCC(Cc3ccccc3)CC2)C1 (configuration not stated)	HTR2A ag 19 | OPRM1 ag inactive | HTR2A ag conf inactive
COC(=O)C[C@@H]1OC[C@H](C)N1S(=O)(=O)c1ccc(C)cc1	none (no result: PfM18AAP inh, Lipid droplet, Arrestin-AP2 inh)
Nc1c(C(=O)Nc2cccc(F)c2)nnn1-c1ccc2c(c1)OCCO2	HTR2A ag 15 | OPRM1 ag inactive | HTR2A ag conf inactive
CCc1nc2c(OCC3COc4ccccc4O3)cccn2c1N(C)C(=O)c1ccccc1F (configuration not stated)	none (no result: PfM18AAP inh, Lipid droplet, Arrestin-AP2 inh)
Cc1ccc(-c2nc3c(c(SCC(=O)N4CCOCC4)n2)COC(C)(C)C3)cc1	HTR2A ag 20 | OPRM1 ag inactive | HTR2A ag conf inactive
CN(Cc1cn(Cc2ccccc2)nn1)S(=O)(=O)c1ccc(F)cc1Br	none (no result: PfM18AAP inh, CendR NRP1 mod, HTR2A ag, Lipid droplet, Arrestin-AP2 inh)
Cc1cc(C)c2nc(-c3ccccn3)cc(C(=O)NCc3cc(C)n(C)n3)c2c1	none (no result: Lipid droplet)
CCCCn1c(N)c(N(CCOC)C(=O)c2ccc(-c3ccc([N+](=O)[O-])cc3)o2)c(=O)[nH]c1=O	none
CN1C(=O)NC(c2ccc(O)cc2)C2=C1CN(c1ccc(O)cc1)C2=O (configuration not stated)	HTR2A ag 20.5 | OPRM1 ag inactive | HTR2A ag conf inactive
Cc1ccc(NC(=O)N2CCCCC2)cc1NC(=O)N1CCCCC1	none
CCC(CC)C(=O)Nc1nnc(S(=O)(=O)N2c3ccccc3CC2C)s1 (configuration not stated)	none
Cn1nccc1C(=O)Nc1nnc(C2CC2)s1	HTR2A ag 15 | OPRM1 ag inactive | HTR2A ag conf inactive
CC(C)CC(NS(=O)(=O)OCC(Cl)(Cl)Cl)c1ccccc1 (configuration not stated)	HTR2A ag 19.5 | OPRM1 ag 0.9 | HTR2A ag conf inactive
O=C(NC(=S)Nc1ccc(O)cc1)c1ccccc1Cl	none
COC(=O)[C@]12C[C@H](CC(=O)NCc3cccc4ccccc34)C(=O)N(Cc3ccc(Cl)cc3Cl)C1=C[C@H](C(C)C)O[C@@H]2C1CC1	none (no result: PfM18AAP inh, CendR NRP1 mod, HTR2A ag, Lipid droplet, Arrestin-AP2 inh)
CCCCn1c(N)c(N(CCOC)C(=O)c2ccc(-c3ccc(C(C)=O)cc3)o2)c(=O)[nH]c1=O	HTR2A ag 15.1 (no result: PfM18AAP inh, Lipid droplet) | OPRM1 ag inactive | HTR2A ag conf inactive
CCCCOc1ccc(C(=O)NCC(=O)NC2CCC(C)CC2)cc1 (configuration not stated)	HTR2A ag 18 (no result: PfM18AAP inh, Lipid droplet) | OPRM1 ag inactive | HTR2A ag conf inactive
COCCCNC(=O)c1cccc(OC)c1OC	none
Cc1ccc(/C(=N\S(=O)(=O)c2ccc(Br)cc2)Nc2ccccc2C)cc1	HTR2A ag 15 | OPRM1 ag inactive | HTR2A ag conf inactive
O=C(Cc1ccccc1)NNC1CC(=O)N(c2ccc(Oc3ccccc3)cc2)C1=O (configuration not stated)	HTR2A ag 17 | OPRM1 ag inactive | HTR2A ag conf inactive
CCOc1ccc(NC2c3ccccc3C(=O)N2Cc2ccco2)cc1 (configuration not stated)	HTR2A ag 38.4 | OPRM1 ag inactive | HTR2A ag conf inactive
CCOC(=O)C1(C)CCCN1C(=O)c1ccccc1OC (configuration not stated)	HTR2A ag 15 (no result: PfM18AAP inh, Lipid droplet, Arrestin-AP2 inh) | OPRM1 ag inactive | HTR2A ag conf inactive
COc1ccc2c3c([nH]c2c1)[C@]1(NCC3)C(=O)N(C)c2ccc(Cl)cc21	none (no result: PfM18AAP inh, CendR NRP1 mod, HTR2A ag, Lipid droplet, Arrestin-AP2 inh)
O=C(CCN1CCN(c2ccccc2F)CC1)Nc1ccc2c(c1)OCO2	HTR2A ag 17.6 (no result: Lipid droplet) | OPRM1 ag inactive | HTR2A ag conf 59.4
C[C@H]1[C@@H](OC(=O)Nc2ccccc2C(F)(F)F)CC[C@@]23CCCN2C(=O)CCC[C@@H]13	none (no result: PfM18AAP inh, CendR NRP1 mod, HTR2A ag, Lipid droplet, Arrestin-AP2 inh)
